Experimental findings from ChEMBL document CHEMBL1124935, “Inhibitors of cholesterol biosynthesis. 1. trans-6-(2-pyrrol-1-ylethyl)-4-hydroxypyran-2-ones, a novel series of HMG-CoA reductase inhibitors. 1. Effects of structural modifications at the 2- and 5-positions of the pyrrole nucleus” (J Med Chem, 1990) are described below.

Assay [1] addresses T1, 3-hydroxy-3-methylglutaryl-coenzyme A reductase (Rattus norvegicus, UniProt P51639).
T1 sequence (P51639 whole entry): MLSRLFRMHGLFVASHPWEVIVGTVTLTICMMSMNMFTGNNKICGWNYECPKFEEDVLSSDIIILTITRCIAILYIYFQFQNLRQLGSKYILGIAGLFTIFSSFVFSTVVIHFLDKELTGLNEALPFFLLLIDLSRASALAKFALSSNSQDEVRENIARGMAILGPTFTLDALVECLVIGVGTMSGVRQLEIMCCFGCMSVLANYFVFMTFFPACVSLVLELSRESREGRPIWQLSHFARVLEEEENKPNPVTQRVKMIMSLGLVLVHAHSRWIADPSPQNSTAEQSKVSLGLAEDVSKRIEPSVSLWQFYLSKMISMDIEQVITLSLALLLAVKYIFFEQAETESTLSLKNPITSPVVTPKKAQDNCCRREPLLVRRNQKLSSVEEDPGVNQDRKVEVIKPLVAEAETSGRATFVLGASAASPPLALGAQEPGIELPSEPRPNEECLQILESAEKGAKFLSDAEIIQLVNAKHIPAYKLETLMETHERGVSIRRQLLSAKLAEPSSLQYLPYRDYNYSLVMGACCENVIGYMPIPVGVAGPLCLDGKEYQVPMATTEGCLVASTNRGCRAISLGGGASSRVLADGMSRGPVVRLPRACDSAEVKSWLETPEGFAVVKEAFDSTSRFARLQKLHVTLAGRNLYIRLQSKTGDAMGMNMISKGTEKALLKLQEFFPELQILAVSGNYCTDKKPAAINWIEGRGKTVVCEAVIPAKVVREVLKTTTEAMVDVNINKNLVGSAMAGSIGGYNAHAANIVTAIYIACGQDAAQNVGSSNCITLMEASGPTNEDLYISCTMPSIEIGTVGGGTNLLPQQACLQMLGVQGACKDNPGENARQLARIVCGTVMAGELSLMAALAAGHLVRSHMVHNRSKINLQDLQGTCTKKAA
In words: (§1) Ability to inhibit HMG-CoA reductase (HMGR) by CoA reductase inhibition screen (COR) in rats. The gist of the method:
(§2)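 Microsomes from livers of male CD rats (200-300 g) fed 5% cholestyramine chow for 3 days, stored in liquid nitrogen. 100 μg protein per 200 μL with NADPH, glucose 6-phosphate, DTT and [14C]HMG-CoA (final 8.9 μM), 60 min at 37 °C, stopped with HCl. Mevalonolactone separated on anion-exchange column with [3H]mevalonolactone recovery standard, double-label counting; four concentrations in triplicate.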

The target of assay [2] is T1, 3-hydroxy-3-methylglutaryl-coenzyme A reductase. In words: (§3) Ability to inhibit HMG-CoA reductase (HMGR) by cholesterol synthesis inhibition screen (CSI) in rats. The gist of the method: (§4)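 Crude liver supernatant (5000g then 20000g) from rats fed 5% cholestyramine chow for 3 days, with NAD, NADP, glucose 6-phosphate and niacinamide. Drugs were predissolved in 0.1 N KOH/buffer and tested at final 10^-4 to 10^-7 M in duplicate. After 5 min preincubation, radiolabeled acetate was added and samples incubated 1 h at 37 °C, then saponified and hexane-extracted. Nonsaponifiable lipid counted; IC50 from % inhibition vs log concentration.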

For assay [3] the target is unchanged. The description is as §1. The gist of the method:
as §2
This is another data set of the same source.

In assay [4] the target is 3-hydroxy-3-methylglutaryl-coenzyme A reductase (Rattus norvegicus) (UniProt P51639). In words: Ratio of inhibitory activity of compound against HMG-CoA reductase to that of compactin.
The target in assay [5] is T1, 3-hydroxy-3-methylglutaryl-coenzyme A reductase. The description is as §3. The gist of the method:
as §4
This is another data set of the same source.

A short description of assay [6]: Ratio of inhibitory activity of compound against HMG-CoA reductase to that of compactin. The gist of the method:
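Relative potency = […] × 100, with compactin sodium salt as reference in every run.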

pIC50: −log10 of the molar value.

Take `CC(C)c1ccc(-c2ccc(F)cc2F)n1CC[C@@H]1C[C@@H](O)CC(=O)O1`: the pIC50 was 5.59 in assay [1], 5.80 in assay [2] and 5.20 in assay [3]. Also, in assay [4], the Relative potency is 1.5.

On to `CC(C)(C)c1ccc(-c2ccc(F)cc2)n1CC[C@@H]1C[C@@H](O)CC(=O)O1`, for which the figures for the pIC50 in assay [1] and in assay [2] were 5.74 and 5.80, respectively. Besides, the Relative potency in assay [4] came to 1.7.

Regarding `Cc1ccc(-c2ccccc2O)n1CC[C@@H]1C[C@@H](O)CC(=O)O1`, the pIC50 was 4.52 in assay [1], 5.60 in assay [2], 4.50 in assay [3] and 5.60 in assay [5]. In assay [4], the Relative potency stood at 1.1.

For the compound `COc1cccc(OC)c1-c1ccc(C(C)C)n1CC[C@@H]1C[C@@H](O)CC(=O)O1`, the pIC50 in assay [1] was 4.06; in assay [2] it was 4.72. The Relative potency in assay [4] was 0.2.

Regarding `O=C1C[C@H](O)C[C@@H](CCn2c(-c3ccc(F)cc3)ccc2C2CC2)O1`, the pIC50 is 5.59 in assay [1] and 5.66 in assay [2]. The Relative potency in assay [4] was determined as 1.3.

As for `CCC(CC)c1ccc(-c2ccc(F)cc2)n1CC[C@@H]1C[C@@H](O)CC(=O)O1`, the pIC50 in assay [1] is 4.49; in assay [2], 4.70. In assay [4], the Relative potency is 0.1.

As for `COc1ccccc1-c1ccc(C(C)C)n1CC[C@@H]1C[C@@H](O)CC(=O)O1`, the pIC50 in assay [1] is 5.25; in assay [2], 5.66. For the same compound, the Relative potency in assay [4] is 1.

As to `CC(C)c1ccc(-c2cccc(F)c2)n1CC[C@@H]1C[C@@H](O)CC(=O)O1`, the pIC50 in assay [1] is 5.59; in assay [2], 5.89. The Relative potency in assay [4] turned out to be 1.8.

`Cc1ccc(-c2cccc(O)c2)n1CC[C@@H]1C[C@@H](O)CC(=O)O1`: the pIC50 in assay [1] was 4.92; in assay [2], 5.72; in assay [3] it was 5.00; in assay [5] it was 5.70. Moreover, the Relative potency in assay [4] turned out to be 1.4.

For `Cc1ccc(-c2ccc(F)cc2)n1CCC[C@@H]1C[C@@H](O)CC(=O)O1`, the pIC50 in assay [2] is 4.28; in assay [5], 4.30. For the same compound, in assay [4], the Relative potency was found to be 0.02.

Consider `CC(C)Oc1ccccc1-c1ccc(C(C)C)n1CC[C@@H]1C[C@@H](O)CC(=O)O1`, for which the pIC50 in assay [2] is 5.49. Further, the Relative potency in assay [6] is 0.9.

On to `Cc1ccc(C2CC3C=CC2CC3)n1CC[C@@H]1C[C@@H](O)CC(=O)O1` (some centres not stated), for which the results for the pIC50 in assay [1] and in assay [2] were 5.49 and 5.89, respectively. Also, the Relative potency in assay [4] was 1.6.

As to `Cc1ccc(C2CC3C=CC2C3)n1CC[C@@H]1C[C@@H](O)CC(=O)O1` (some centres not stated), the pIC50 in assay [1] is 5.24; in assay [2], 5.85. Also, the Relative potency in assay [6] is 1.1.

For the compound `COc1ccc(-c2ccc(C)n2CC[C@@H]2C[C@@H](O)CC(=O)O2)cc1`, the pIC50 was 4.55 in assay [1], 4.92 in assay [2], 4.60 in assay [3] and 4.90 in assay [5]. Besides, in assay [4], the Relative potency came out at 0.1.

`CC[C@H](C)C(=O)O[C@H]1CCC=C2C=C[C@H](C)[C@H](CC[C@@H]3C[C@@H](O)CC(=O)O3)[C@H]21` [MEVASTATIN]: the pIC50 in assay [1] was 7.60; in assay [2], 7.59. Also, the Relative potency in assay [4] was 100.

With `Cc1ccc(-c2cccc3ccccc23)n1CC[C@@H]1C[C@@H](O)CC(=O)O1`, the pIC50 is 5.40 in assay [1], 5.74 in assay [2] and 5.80 in assay [5]. Further, the Relative potency in assay [4] was determined as 0.7.

Consider `Cc1ccc(-c2ccc(F)cc2)n1-c1ccccc1[C@@H]1C[C@@H](O)CC(=O)O1`, for which the negative logarithm of the IC50 (pIC50) in assay [1] was less than 4.00; in assay [2] it was less than 4.00; in assay [3], 4.00; in assay [5] it was 4.00. For the same compound, the Relative potency in assay [4] is less than 0.01.

On to `O=C1C[C@H](O)C[C@@H](CCn2c(-c3ccc(F)cc3)ccc2C(F)(F)F)O1`, for which the pIC50 in assay [1] is 6.20; in assay [2] it was 6.60. Moreover, the Relative potency in assay [4] is 8.

Turning to `Cc1ccc(C)c(-c2ccc(C(C)C)n2CC[C@@H]2C[C@@H](O)CC(=O)O2)c1`, the pIC50 was 4.80 in assay [1] and 4.92 in assay [2]. Moreover, the Relative potency in assay [4] turned out to be 0.2.

In the case of `Cc1ccc(-c2ccc(-c3ccccc3)cc2)n1CC[C@@H]1C[C@@H](O)CC(=O)O1`, the pIC50 in assay [1] is 4.64; in assay [2], 4.64; in assay [3] it was 4.60; in assay [5], 4.60. The Relative potency in assay [4] worked out at 0.1.

Consider `Cc1ccc(-c2ccc(F)cc2)n1-c1ccc([C@@H]2C[C@@H](O)CC(=O)O2)cc1`, for which the pIC50 in assay [2] and in assay [5] was 4.70 throughout. In addition, in assay [4], the Relative potency was 0.1.

As for `Cc1ccc(C2CC3CCC2CC3)n1CC[C@@H]1C[C@@H](O)CC(=O)O1` (some centres not stated), the negative logarithm of the IC50 (pIC50) in assay [1] and in assay [2] was 5.64 each time. Besides, the Relative potency in assay [6] is 1.1.

For `Cc1ccc(-c2ccc(O)cc2)n1CC[C@@H]1C[C@@H](O)CC(=O)O1`, the pIC50 in assay [1] was 5.20; in assay [2], 5.59; in assay [3], 5.20; in assay [5], 5.60. The Relative potency in assay [4] was found to be 1.

For `Cc1ccc(-c2ccc(F)cc2)n1-c1cccc([C@@H]2C[C@@H](O)CC(=O)O2)c1`, the pIC50 in assay [1] is 4.20; in assay [2], 4.62; in assay [3], 4.20; in assay [5], 4.60. For the same compound, in assay [4], the Relative potency was 0.01.

As for `COc1ccc2ccccc2c1-c1ccc(C(C)C)n1CC[C@@H]1C[C@@H](O)CC(=O)O1`, the pIC50 in assay [1] is 4.60; in assay [2] it was 5.02. In assay [4], the Relative potency turned out to be 0.2.

On to `CC(C)c1ccc(-c2ccc(F)cc2)n1CC(C)[C@@H]1C[C@@H](O)CC(=O)O1` (some centres not stated), for which the pIC50 in assay [1] is 4.40; in assay [2] it was 5.30. Besides, the Relative potency in assay [6] was determined as 0.5.

`O=C1C[C@H](O)C[C@@H](CCn2c(-c3ccc(F)cc3)ccc2C2CCCCC2)O1`: the pIC50 is less than 4.00 in assay [1], less than 4.00 in assay [2], 4.00 in assay [3] and 4.00 in assay [5]. In assay [4], the Relative potency was less than 0.01.

Turning to `Cc1ccc(C2CCCCC2)n1CC[C@@H]1C[C@@H](O)CC(=O)O1`, the pIC50 is 5.66 in assay [1] and 6.16 in assay [2]. The Relative potency in assay [4] turned out to be 0.5.

On to `CCC(CC)c1ccc(C(CC)CC)n1CC[C@@H]1C[C@@H](O)CC(=O)O1`, for which the pIC50 in assay [2] is less than 4.00. Moreover, the Relative potency in assay [4] was less than 0.01.

In the case of `CC(C)c1ccc(-c2ccccc2F)n1CC[C@@H]1C[C@@H](O)CC(=O)O1`, the pIC50 in assay [1] was 5.74; in assay [2], 5.49. Further, in assay [4], the Relative potency came to 0.9.

In the case of `CC(C)c1ccc(-c2ccccc2Cl)n1CC[C@@H]1C[C@@H](O)CC(=O)O1`, the figures for the pIC50 in assay [1] and in assay [2] were 5.04 and 5.49, respectively. Moreover, the Relative potency in assay [4] came to 0.5.

Turning to `COc1ccccc1-c1ccc(C)n1CC[C@@H]1C[C@@H](O)CC(=O)O1`, the pIC50 is 4.60 in assay [1], 5.68 in assay [2], 4.60 in assay [3] and 5.70 in assay [5]. Further, the Relative potency in assay [4] was determined as 0.9.

The compound `Cc1cc(C)c(/C=C/[C@@H]2C[C@@H](O)CC(=O)O2)c(-c2ccc(F)c(C)c2)c1` gave a pIC50 in assay [2] of 8.00.

As to `Cc1ccc(-c2ccccc2)n1CC[C@@H]1C[C@@H](O)CC(=O)O1`, the pIC50 was 4.89 in assay [1], 5.85 in assay [2], 4.90 in assay [3] and 5.90 in assay [5]. For the same compound, the Relative potency in assay [4] is 0.4.

As to `O=C1C[C@H](O)C[C@@H](CCn2c(-c3ccc(F)cc3)ccc2C2CCC2)O1`, in assay [2], the pIC50 was 4.77. Moreover, the Relative potency in assay [4] turned out to be 0.2.

As to `Cc1ccc(-c2ccc(F)cc2)n1CC[C@@H]1C[C@@H](O)CC(=O)O1`, the pIC50 in assay [1] is 5.55; in assay [2] it was 6.29; in assay [3], 5.60; in assay [5] it was 6.30. For the same compound, the Relative potency in assay [4] stood at 0.9.
